The record followed here is ChEMBL document CHEMBL1157557, “Synthesis and evaluation of 1,4-diphenylbutadiene derivatives as inhibitors of plasminogen activator inhibitor-1 (PAI-1) production” (Bioorg Med Chem, 2010).

Where only a bound is given, the exact number is not on record here.

Data set [1] is filed under the species Bos taurus. The data set can be described thus: Inhibition of LPS-induced plasminogen activator inhibitor-1 production assessed as relative inhibitory potency in BCAEC at 10 uM after 24 hrs by ELISA relative to T-686. It is filed as functional. The gist of the method: (§1)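 Bovine endothelial cells (BCaEs, passages 8–9) grown to confluence in E'MEM with 10% FCS, then serum-starved 24 h. Compound added (10 µM […]; 1 µM LPS-induced, 2 µM TGF-β-induced) with or without LPS 1 µg/ml or TGF-β 0.3 ng/ml. After 24 h, conditioned medium cleared by centrifugation (3000 rpm, 10 min, 4 °C) and PAI-1 antigen measured by specific ELISA; activity expressed relative to T-686 reference.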
In general terms: ELISA stands for enzyme-linked immunosorbent assay.

For data set [2], the species on record is Bos taurus. The data set can be described thus: Inhibition of LPS-induced plasminogen activator inhibitor-1 production in BCAEC assessed as relative inhibitory potency in BCAEC at 1 uM after 24 hrs by ELISA relative to T-686. It is filed as functional. The gist of the method:
as §1

Data set [3] is filed under the species Bos taurus. The data set can be described thus: Inhibition of TGF-beta-induced plasminogen activator inhibitor-1 production in BCAEC assessed as relative inhibitory potency in BCAEC at 2 uM after 24 hrs by ELISA relative to T-686. It is filed as functional. The gist of the method: as §1
Data set [4] can be described thus: Oral bioavailability in dog. It is filed as ADME, organism-based, Canis lupus familiaris. To be noted: in vivo.
Data set [5] in a line: Photostability assessed as compound remaining by HPLC analysis. It is filed as physicochemical. The gist of the method:
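Stock (100 µg/ml in acetonitrile) 0.1 ml mixed with 0.9 ml 0.1 N HCl; kept at room temperature 24 h under room light or foil-protected. Read-out as % compound remaining.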

The species named for data set [6] is Rattus norvegicus. The data set can be described thus: Genotoxicity in rat assessed as chromosomal aberration. The data set is classed as toxicity, organism-based. To be noted: in vivo.
Data set [7] deals with Rattus norvegicus. The data set can be described thus: Toxicity in rat assessed as decrease in locomotor activity at 300 mg/kg, po. The note with it: in vivo.
Data set [8] in a line: Inhibition of LPS-induced plasminogen activator inhibitor-1 production in BCAEC after 24 hrs by ELISA. It is filed as functional, Bos taurus. The gist of the method:
(§2)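 BCaEs (passages 8–9) confluent in E'MEM/10% FCS, serum-starved 24 h, then exposed to compound with LPS (1 µg/ml) or TGF-β (0.3 ng/ml) for 24 h. Medium centrifuged at 3000 rpm, 10 min, 4 °C, and PAI-1 antigen quantified by specific ELISA.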

The nature of data set [9]: Inhibition of TGF-beta-induced plasminogen activator inhibitor-1 production in BCAEC after 24 hrs by ELISA. It is filed as functional, Bos taurus. The gist of the method: as §2
Data set [10] in a line: Metabolic stability in dog blood assessed as compound remaining after 1 hr by HPLC analysis. It is filed as ADME, tissue-based, Canis lupus familiaris. To be noted: read-out: Stability. The gist of the method: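 Stock (100 µg/ml in acetonitrile) diluted tenfold with saline; 0.3 ml added to 3 ml heparinized dog blood prewarmed to 37 °C and incubated at 37 °C. After 1 h plasma separated with diethyl ether by centrifugation and parent level determined by HPLC; reported as % remaining.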

A short description of data set [11]: Aqueous solubility in water. It is filed as physicochemical.
Data set [12] deals with Rattus norvegicus. The data set can be described thus: Antithrombotic activity in po dosed rat venous thrombosis model assessed as decrease in thrombus weight administered QD for 8 consecutive days measured after 2 hrs of last dose. It is filed as functional. The gist of the method:
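Rats were dosed orally once daily for 8 days at 0.3, 1 and 3 mg/kg, with vehicle controls. They were anaesthetised with Nembutal 50 mg/kg ip, and all vena cava branches between the left renal vein and the bifurcation were ligated. 2 h after the last dose, 0.1 ml of 1:10 diluted rabbit brain thromboplastin was injected into the penile dorsal vein. Thrombus dry weight was measured.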

For data set [13], the system named is Rattus norvegicus. The data set can be described thus: Toxicity in po dosed rat assessed as increase in bleeding time administered QD for 8 consecutive days measured after 2 hrs of last dose by tail incision bleeding time test. It is filed as organism-based. The note with it: in vivo. The gist of the method: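 Rats were dosed orally once daily for 8 days at 10, 30 and 100 mg/kg, with vehicle controls. Under Nembutal anaesthesia (50 mg/kg ip), 2 h after the last dose, a 2 mm deep incision was made 3.5 cm from the tail tip. Blood was blotted onto filter paper every 30 s, and bleeding time was taken as the time until no blood appeared.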

Data set [14] in a line: Therapeutic index, ratio of ED100 for increase in bleeding time in po dosed rat to ED50 for decrease in thrombus weight in po dosed rat venous thrombosis model. It is filed as organism-based. To be noted: in vivo, read-out: TI. The gist of the method:
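ED100 for prolonged bleeding time (tail incision, oral, daily for 8 days) was divided by ED50 for thrombus weight reduction in the venous thrombosis model (oral, daily for 8 days; ligated vena cava, thromboplastin injected 2 h after the last dose, thrombus dry weight).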

Data set [15] has as its system Rattus norvegicus. The data set can be described thus: Antithrombotic activity in rat arterio-venous shunt model of thrombosis assessed as inhibition of thrombus formation at 10 mg/kg, po QD for 8 consecutive days measured after 2 hrs of last dose. The data set is classed as functional. The gist of the method: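 Rats given test article orally 10 mg/kg once daily for 8 days, controls vehicle. Under Nembutal (50 mg/kg ip), a saline-filled polyethylene tube holding silk thread was placed from the right carotid artery to the left jugular vein. Two hours after the last dose the clamp was released, blood perfused 30 min, and wet weight of thread-bound thrombus taken.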

As for `COC(=O)C(/C(=C\c1ccccc1)C(N)=O)=C(\C)c1cc(OC)c(OC)c(OC)c1`, the Activity in the data set listed under Bos taurus [1] worked out at 0.3.
In the case of `COC(=O)C(=C(/C)c1cc(OC)cc(OC)c1)/C(=C\c1ccccc1)C(=O)N1CCN(C)CC1`, the Activity in the data set filed under Bos taurus [2] and in the data set filed under Bos taurus [3] was 0.3 in each case.
The bioavailability is the share of a dose that reaches the circulation, judged against a reference dose that is usually intravenous. Higher therefore signals good availability. Turning to `COC(=O)C(=C(/C)c1cc(OC)cc(OC)c1)/C(=C\c1ccccc1)C(=O)Nc1ccncc1.Cl`, the Activity in the data set filed under Bos taurus [2] is 1.8; in the data set filed under Bos taurus [3], 1.1; in the data set listed under Rattus norvegicus [6], “Non-toxic”; in the data set on Rattus norvegicus [7] it was “Toxic”. In data set [4], the bioavailability is 52%. Also, the Stability in data set [5] is reported as 85%.
As usually defined, the IC50 is the concentration at which inhibition is half-maximal. Read a high IC50 as weaker potency in that assay. `COc1cc(/C=C2/C(=O)NC(=O)/C2=C/c2ccccc2)cc(OC)c1OC`: the IC50 was 900 nM in data set [8] and 4300 nM in data set [9]. In [4], this compound displayed a bioavailability of 3%. Moreover, the Stability in data set [5] is recorded as 12%. In the data set listed under Rattus norvegicus [6], the Activity result is reported as “Toxic”.
On to `COC(=O)C(=C/c1cc(OC)c(OC)c(OC)c1)/C(=C\c1ccccc1)C(N)=O`, for which the Activity in the data set listed under Bos taurus [1] worked out at 0.9.
For the compound `COC(=O)C(=C(/C)c1cc(OC)cc(OC)c1)/C(=C\c1ccccc1)C(=O)Nc1cccnc1.Cl`, the Activity in the data set listed under Bos taurus [2] is 2.2; in the data set filed under Bos taurus [3] it was 1.1. The compound further showed a bioavailability in data set [4] of 17%. In data set [5], the Stability is given as 88%.
For the compound `COC(=O)C(=C(/C)c1cc(OC)cc(OC)c1)/C(=C\c1ccncc1)C(N)=O.Cl`, the Activity is 1.5 in the data set filed under Bos taurus [2], 1.1 in the data set listed under Bos taurus [3] and “Toxic” in the data set listed under Rattus norvegicus [6]. Moreover, the bioavailability in data set [4] turned out to be 78%. Further, the Stability in data set [5] came out at 97%.
Regarding `COC(=O)C(=C(/C)c1cc(OC)cc(OC)c1)/C(=C\c1ccccc1)C(=O)Nc1nnn[nH]1`, in the data set filed under Bos taurus [2], the Activity came out at 0.1.
For the compound `COC(=O)C(=C(/C)c1cc(OC)c(OC)c(OC)c1)/C(=C\c1ccccc1)C(N)=O`, the Activity in the data set listed under Bos taurus [1] is 1; in the data set filed under Bos taurus [2] it was 1.5; in the data set listed under Bos taurus [3], 0.7; in the data set listed under Rattus norvegicus [6], “Non-toxic”. This compound also showed a bioavailability in data set [4] of 9%. Further, the Stability in data set [5] was 91%.
`COC(=O)C(=C/c1cc(OC)c(OC)c(OC)c1)/C(=C/c1ccccc1)C(N)=O`: the Activity in the data set filed under Bos taurus [1] worked out at 0.7.
What is called solubility is the concentration that dissolves in the medium under given conditions. Higher therefore signals much dissolved substance. In the case of `COc1cc(OC)cc(/C(C)=C2\C(=O)N(Cc3ccncc3)C(=O)\C2=C\c2ccccc2)c1.Cl`, the Activity is 1.8 in the data set listed under Bos taurus [2], 1.4 in the data set listed under Bos taurus [3] and “Non-toxic” in the data set filed under Rattus norvegicus [6]. In addition, the remaining at 1 h in data set [10] was 60%. For the same compound, in data set [11], the solubility was 111 µg/mL. In data set [4], this compound displayed a bioavailability of 18%. The Stability in data set [5] was found to be 38%.
Consider `COC(=O)C(=C(/C)c1cc(OC)cc(OC)c1)/C(=C\c1ccccc1)C(=O)NC1CCN(C)CC1`, for which the Activity in the data set listed under Bos taurus [2] was 0.8; in the data set listed under Bos taurus [3], less than 0.1.
By ED50 is commonly meant the dose that gives a 50% effect, or the effect in half of the subjects. Take `CC(=O)CC(c1ccccc1)c1c(O)c2ccccc2oc1=O` (configuration not stated) [WARFARIN]: the ED50 in the data set on Rattus norvegicus [12] came to 0.1 mg/kg/day. For the same compound, the ED100 with Rattus norvegicus [13] was 0.2 mg/kg/day. Besides, the selectivity ratio in data set [14] worked out at 2.
Turning to `COC(=O)C(=C(/C)c1cc(OC)cc(OC)c1)/C(=C\c1ccccc1)C(=O)Nc1ncccn1`, the Activity in the data set filed under Bos taurus [2] was determined as 0.1.
With `COc1cc(OC)cc(/C(C)=C2\C(=O)N(Cc3cccnc3)C(=O)\C2=C\c2ccccc2)c1.Cl`, the Activity in the data set listed under Bos taurus [2] is 1; in the data set filed under Bos taurus [3], 1.4. The remaining at 1 h in [10] is 65%. In addition, the concentration in solution in [11] (solubility) was 38 µg/mL. Besides, the Stability in data set [5] turned out to be 47%.
In the case of `COC(=O)C(=C/c1cc(OC)c(OC)c(OC)c1)/C(C(N)=O)=C(/C)c1ccccc1`, the Activity in the data set filed under Bos taurus [1] turned out to be 0.2.
As to `COC(=O)C(=C(/C)c1cc(OC)cc(OC)c1)/C(=C\c1ccccc1)C(=O)NN1CC[N+](C)([O-])CC1`, the Activity in the data set filed under Bos taurus [2] is 0.2.
In the case of `COC(=O)C(=C\c1cc(OC)c(OC)c(OC)c1)/C(=C\c1ccccc1)C(N)=O`, the Activity in the data set filed under Bos taurus [1] was 0.7.
As usually defined, the inhibition in vivo is how much of the control response was suppressed. Consider `COC(=O)C(=C(/C)c1cc(OC)cc(OC)c1)/C(=C\c1ccccc1)C(=O)NN1CCN(C)CC1.Cl`, for which the Activity is 1.5 in the data set filed under Bos taurus [2], 0.9 in the data set listed under Bos taurus [3], “Non-toxic” in the data set listed under Rattus norvegicus [6] and “Non-toxic” in the data set with Rattus norvegicus [7]. Also, the solubility in data set [11] was more than 4000 µg/mL. This compound yielded a bioavailability in data set [4] of 49%. For the same compound, in data set [5], the Stability was determined as 91%. In addition, the inhibition in vivo at 10 mg/kg in the data set on Rattus norvegicus [15] is 22%. For the same compound, the ED50 with Rattus norvegicus [12] was 0.8 mg/kg/day. The ED100 with Rattus norvegicus [13] is more than 100 mg/kg/day. In addition, the selectivity ratio in data set [14] was more than 125.
Consider `COC(=O)C(=C(/C)c1cc(OC)cc(OC)c1)/C(=C\c1ccccc1)C(=O)Nc1cccc2cccnc12`, for which the Activity in the data set listed under Bos taurus [2] came out at 0.4.
In the case of `COC(=O)C(=C(/C)c1cc(OC)cc(OC)c1)/C(=C\c1ccccc1)C(=O)NCc1cccnc1.Cl`, the Activity is 1.3 in the data set listed under Bos taurus [2], 1.8 in the data set filed under Bos taurus [3], “Non-toxic” in the data set listed under Rattus norvegicus [6] and “Toxic” in the data set with Rattus norvegicus [7]. This compound also yielded a bioavailability in data set [4] of 21%. Also, in data set [5], the Stability amounted to 90%.
For the compound `COC(=O)C(=C(/C)c1cc(OC)cc(OC)c1)/C(=C\c1ccccc1)C(=O)NCc1ccncc1.Cl`, the Activity in the data set filed under Bos taurus [2] is 2.1; in the data set filed under Bos taurus [3] it was 1.9; in the data set filed under Rattus norvegicus [6], “Toxic”. In addition, the bioavailability in data set [4] was 28%. Further, the Stability in data set [5] was found to be 96%.
With `COC(=O)C(=C/c1cc(OC)c(OC)c(OC)c1)/C(C(N)=O)=C(\C)c1ccccc1`, in the data set listed under Bos taurus [1], the Activity came to 0.3.
With `COC(=O)C(=C(/C)c1cc(OC)cc(OC)c1)/C(=C\c1cccnc1)C(N)=O`, the results for the Activity in the data set filed under Bos taurus [2] and in the data set filed under Bos taurus [3] were 0.8 and 1.2, respectively.
In the case of `COC(=O)C(=C(/C)c1cc(OC)cc(OC)c1)/C(=C\c1ccccc1)C(=O)O`, the figures for the Activity in the data set filed under Bos taurus [2] and in the data set filed under Bos taurus [3] were 0.4 and 0.3, respectively.
In the case of `COC(=O)C(=C(/C)c1cc(OC)cc(OC)c1)/C(=C\c1ccccc1)C(=O)Nn1cnnc1`, in the data set listed under Bos taurus [2], the Activity was 0.6.
